Compound activity (PubChem BioAssay)
Most compounds without a hit are left out; they make up all but 2.5% or so of the library.
MC4R ag barr = human MC4R agonism via beta-arrestin. U2OS MC4R beta-arrestin complementation, luminescence; percent of melanotan II response, DMSO zero. activation, % at 8.9 µM. 360,000 tested, 0.98% active. P32245;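 active means activation above a per-plate cutoff, the mean activation of sample wells on that plate plus 3 SD, cut at about 8% in these data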
Target sequence (P32245 whole entry, looked up): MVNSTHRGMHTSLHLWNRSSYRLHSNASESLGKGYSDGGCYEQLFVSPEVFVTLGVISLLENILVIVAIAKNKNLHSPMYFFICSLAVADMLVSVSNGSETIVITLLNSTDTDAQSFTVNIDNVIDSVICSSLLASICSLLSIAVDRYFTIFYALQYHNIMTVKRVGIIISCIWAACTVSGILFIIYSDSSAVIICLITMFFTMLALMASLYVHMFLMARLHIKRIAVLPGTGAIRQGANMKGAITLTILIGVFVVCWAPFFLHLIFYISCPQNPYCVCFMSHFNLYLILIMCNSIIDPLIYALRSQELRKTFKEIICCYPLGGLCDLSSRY
MC4R antag cAMP = blocks human MC4R cAMP signaling | P32245 | MC4R-expressing cells, MTII-stimulated cAMP, LANCE TR-FRET | inhibition, % at 6.5 µM | 360,000 tested, 0.48% active | AID 540295;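 active means inhibition above its plate's cutoff, the mean of tested wells on that plate plus 3 SD, cut at about 29% in these data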
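System: U2OS-MC4R stable cell line; Technique: Eu-cAMP/anti-cAMP TR-FRET, emission 671 nm; Repeats: single well per compound; Also added: Melanotan II; Dosing: one concentration, 6.5 µM nominal; Schedule: 30-min compound, 1-h challenge, 1-h detection, room temperature.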
NR1D1 modulator = Rev-erb alpha (human) modulation | P20393 | Rev-erbα–FITC-DNA binding, fluorescence polarization, 90 min | 370,000 tested, 0.79% active | activity, % at 10 µM;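 active means activity above about 14%, limit read from the data; passing the limit was not always enough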
PG9 binder = binds the HIV-1 gp120 antibody PG9 | TR-FRET gp120-PG9 antibody binding | inhibition, % at 6.7 µM | 360,000 tested, 0.43% active | AID 624416; in the data active means inhibition above about 8.5%
NTR1 ag = agonists of human neurotensin receptor NTR1; P30989; NTR1-U2OS beta-arrestin-GFP spot imaging, agonist mode; activation, % at 20 µM; 330,000 tested, 0.17% active; AID 493036;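 active means activation at or above 40% of the spot to cytoplasm intensity ratio, with at least 20 cells analyzed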
NR1D1 mod conf = confirmation of modulators of human Rev-erb alpha DNA binding | shares compounds with NR1D1 modulator | Rev-erb alpha FITC-DNA binding, fluorescence polarization, 90 min | activation, % at 25 µM | 3,000 tested, 61% active | AID 1259319;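 active means activation at or above a set limit, or at least 3 SD above the negative control mean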
RORg DNA counter = RORgamma DNA-binding activity, dose-response counter-screen | purified RORgamma protein-FITC-DNA binding, fluorescence polarization | shares compounds with NR1D1 modulator | 910 tested, 8% active | IC50, µM;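 active means Compounds whose fitted half-maximal concentration for disrupting protein-DNA binding is below 10 micromolar; the record names Rev-erb in its text, so the target is in doubt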
Each line names hits and unclear results; the compound was inactive in the other large screens (follow-up assays come after a bar, where shown); ! = a repeat was not active.

COc1ccc(C(=O)N(C)[C@H]2C[C@H]3c4[nH]c5c(-c6ccccc6)cccc5c4CCN3C(=O)[C@H]2[C@H](C)O)cc1	none (no result: MC4R ag barr, MC4R antag cAMP, NTR1 ag)
CCCn1c(=O)[nH]c(=O)c2c(C(=O)OCC)cc(-c3cccs3)nc21	NR1D1 modulator 29.5 | NR1D1 mod conf 26.7
Clc1cccc(Cc2c(-c3cccc(Cl)c3)nc3ccc(Br)cn23)c1	NR1D1 modulator 25.9 (no result: MC4R ag barr, MC4R antag cAMP, NTR1 ag) | NR1D1 mod conf 18.6
CCN(CC)CCCN1C(=O)C2=C(C1=O)C1N(C)c3ccccc3[C@@]13C[C@@H](CO)N(C(=O)CCC(=O)OC)C3=N2 (stereo partly drawn)	none (no result: MC4R ag barr, MC4R antag cAMP, PG9 binder, NTR1 ag)
CCOc1nc(-c2ccccc2)ccc1-c1noc(-c2cccs2)n1	NR1D1 modulator 39.5 | NR1D1 mod conf inactive
COc1ccc(Nc2nc(-c3ccccc3)nc3ccccc23)c(OC)c1	none
C=C(C)Cn1c2ccc(NC(=O)CCc3cccc(Cl)c3)cc2c(=O)n1C	none (no result: NTR1 ag)
COc1ccc(/C=C2\SC(=O)N(CCC(=O)Nc3ccccc3)C2=O)cc1OC	NR1D1 modulator 32.3 | NR1D1 mod conf 33.6 | RORg DNA counter inactive
Oc1ccccc1N=Nc1nc(-c2ccccc2)c(-c2ccccc2)[nH]1	NR1D1 modulator 25.1 | NR1D1 mod conf 33.4 | RORg DNA counter inactive
CCCn1c(=S)[nH]c2cc(C(=O)NCc3ccccc3OC)ccc2c1=O	NR1D1 modulator 36 (no result: NTR1 ag) | NR1D1 mod conf 27
O=C1CCCC2=C1C1(CCCC1)N=C(Nc1nc3ccccc3o1)N2	NR1D1 modulator 20.9! (no result: NTR1 ag) | NR1D1 mod conf inactive
O=C1c2ccccc2C(c2nnnn2Cc2ccccc2)N1CCc1c[nH]c2ccccc12 (stereo not drawn)	NR1D1 modulator 19.9 (no result: MC4R ag barr, MC4R antag cAMP, NTR1 ag) | NR1D1 mod conf inactive
CN(C)c1ccc(/C=C(/C(=O)c2ccc(Cl)cc2Cl)n2cncn2)cc1	NR1D1 modulator 21.2 | NR1D1 mod conf 17.8
CCCCn1c(=O)[nH]c(=O)c2c(C(=O)OCC)cc(-c3cccs3)nc21	none
O=C(Cn1sc2ccccc2c1=O)Nc1ccccc1	NR1D1 modulator 15 (no result: NTR1 ag) | NR1D1 mod conf inactive
CC(NC(=O)C(NC(=O)OCc1ccccc1)C(C)O)C(=O)OCc1ccccc1 (stereo not drawn)	none (no result: MC4R ag barr, MC4R antag cAMP, NTR1 ag)
Cc1cc(O)cc(=O)n1-c1cccc(C(F)(F)F)c1	none (no result: MC4R ag barr, MC4R antag cAMP, NTR1 ag)
Cc1cc(=O)oc2cc(NC(=O)c3cccc(F)c3)ccc12	NR1D1 modulator 49.5 | NR1D1 mod conf 59.8 | RORg DNA counter inactive
CCOC(=O)/C(=C\C=C1/Sc2ccccc2N1CC)C(C)=O	NR1D1 modulator 27.2 (no result: NTR1 ag) | NR1D1 mod conf inactive
COc1cccc2c1C(=O)c1c(O)c3c(c(O)c1C2=O)C[C@@](O)(C(C)=O)C[C@@H]3O[C@H]1C[C@H](N)[C@H](O)[C@H](C)O1	NR1D1 modulator 27.7! (no result: NTR1 ag) | NR1D1 mod conf inactive
COC(=O)Cn1c(=NC(=O)c2nc3ccccc3s2)sc2cc(S(C)(=O)=O)ccc21	NR1D1 modulator 77.8 (no result: MC4R ag barr, MC4R antag cAMP) | NR1D1 mod conf 58.8 | RORg DNA counter 1.04
O=c1c2ccccc2oc2ccccc12	none (no result: NTR1 ag)
C=CCN(CC#CC(=C)C)Cc1ccc(OC)cc1OC	none (no result: MC4R ag barr, MC4R antag cAMP, PG9 binder, NTR1 ag)
CCNC(=O)Nc1ccc2c(c1)C(=O)N(C)[C@H]1CC[C@H](CC(=O)N[C@H](C)c3ccccc3)O[C@@H]1CO2	NR1D1 modulator 80.0 (no result: MC4R ag barr, MC4R antag cAMP, PG9 binder, NTR1 ag) | NR1D1 mod conf 55.2 | RORg DNA counter inactive
CCOc1cccc(N)c1	none (no result: NR1D1 modulator, PG9 binder)
CCOC(=O)CSc1nc2cc3c(cc2cc1C#N)OCCO3	NR1D1 modulator 75.2 | NR1D1 mod conf 30.9 | RORg DNA counter 0.657
COc1ccc(NC(=O)Nc2cc3oc4ccccc4c3cc2OC)cc1	none
O=S(=O)(Nc1cccc(Cl)c1)c1ccc(-n2cccn2)cc1	none
FC(F)Sc1ccc(NC(=S)NCc2ccccc2)cc1	none
Cc1cccc(NC(=O)c2cnc3scc(C)n3c2=O)c1	none
COC(=O)c1cc2c(c3c4cc(C)ccc4n(S(=O)(=O)c4ccc(C)cc4)c13)C(=O)N(Cc1ccccc1OC)C2	none (no result: MC4R ag barr, MC4R antag cAMP, NTR1 ag)
C=CCCC(=O)N1CCC(C(=O)NCC2COc3ccccc3O2)CC1 (stereo not drawn)	none (no result: MC4R ag barr, MC4R antag cAMP, PG9 binder, NTR1 ag)
O=C(NCc1ccc(C(=O)N2CCCC2)cc1)c1cccc(Br)c1	none (no result: MC4R ag barr, MC4R antag cAMP, PG9 binder, NTR1 ag)
c1ccc(Cn2ncc3c(N4CCCCC4)ncnc32)cc1	none
CN1C(=O)c2cc(NC(=O)Cc3ccccc3)ccc2OC[C@H]2O[C@H](CC(=O)O)CC[C@H]21	none (no result: MC4R ag barr, MC4R antag cAMP, PG9 binder, NTR1 ag)
Cc1cc(NC(=O)c2cc(-c3ccc(O)cc3)on2)no1	none
